Source: ChEMBL document CHEMBL3745614, “Potent and selective N-(4-sulfamoylphenyl)thiourea-based GPR55 agonists” (Eur J Med Chem, 2016)

What was measured:
[1] = molecular target: T1, Lysophosphatidylserine lipase ABHD12 (Homo sapiens) (UniProt Q8N2K0); experiment: Inhibition of human ABHD12 expressed in […] cells using 2-AG as substrate assessed as glycerol liberation at 10 uM preincubated for 30 mins followed by 2-AG addition measured for 90 mins by fluorescent glycerol assay relative to control; type: cell-based; parameters: scale not given: the % may be the effect or the level left
T1 sequence (whole entry): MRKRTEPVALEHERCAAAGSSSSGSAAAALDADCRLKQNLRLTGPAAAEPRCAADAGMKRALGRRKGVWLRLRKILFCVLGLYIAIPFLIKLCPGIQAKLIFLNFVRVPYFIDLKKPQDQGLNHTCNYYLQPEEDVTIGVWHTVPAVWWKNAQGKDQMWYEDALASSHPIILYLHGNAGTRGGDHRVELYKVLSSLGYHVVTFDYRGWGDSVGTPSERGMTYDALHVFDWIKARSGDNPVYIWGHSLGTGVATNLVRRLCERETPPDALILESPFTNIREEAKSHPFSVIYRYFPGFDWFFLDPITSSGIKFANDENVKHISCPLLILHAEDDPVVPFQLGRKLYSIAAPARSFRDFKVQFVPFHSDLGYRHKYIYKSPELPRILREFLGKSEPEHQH
Summary of the method: (§1)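 Lysates of HEK293 cells transiently overexpressing hABHD6 or hABHD12, 0.3 μg protein/well. Pretreated 30 min with DMSO or compound, then 2-AG added (12.5 μM final). Glycerol release coupled enzymatically to H2O2-dependent resorufin formation; fluorescence (ex 530/em 590 nm) followed kinetically for 90 min.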

[2] = molecular target: Cannabinoid receptor 2 (Homo sapiens) (UniProt P34972); experiment: Antagonist activity at human CBR2 assessed as [35S]GTPgammaS binding at 10 uM by […] assay relative to control; type: functional; parameters: scale not given: the % may be the effect or the level left
[3] = molecular target: T2, Fatty-acid amide hydrolase 1 (Homo sapiens) (UniProt O00519); experiment: Inhibition of human FAAH expressed in African green monkey COS-7 cell membranes using [3H]-AEA as substrate assessed as residual activity at 10 uM preincubated for 10 mins followed by substrate addition measured after 10 mins by liquid scintillation counting analysis relative to control
T2 sequence (whole entry): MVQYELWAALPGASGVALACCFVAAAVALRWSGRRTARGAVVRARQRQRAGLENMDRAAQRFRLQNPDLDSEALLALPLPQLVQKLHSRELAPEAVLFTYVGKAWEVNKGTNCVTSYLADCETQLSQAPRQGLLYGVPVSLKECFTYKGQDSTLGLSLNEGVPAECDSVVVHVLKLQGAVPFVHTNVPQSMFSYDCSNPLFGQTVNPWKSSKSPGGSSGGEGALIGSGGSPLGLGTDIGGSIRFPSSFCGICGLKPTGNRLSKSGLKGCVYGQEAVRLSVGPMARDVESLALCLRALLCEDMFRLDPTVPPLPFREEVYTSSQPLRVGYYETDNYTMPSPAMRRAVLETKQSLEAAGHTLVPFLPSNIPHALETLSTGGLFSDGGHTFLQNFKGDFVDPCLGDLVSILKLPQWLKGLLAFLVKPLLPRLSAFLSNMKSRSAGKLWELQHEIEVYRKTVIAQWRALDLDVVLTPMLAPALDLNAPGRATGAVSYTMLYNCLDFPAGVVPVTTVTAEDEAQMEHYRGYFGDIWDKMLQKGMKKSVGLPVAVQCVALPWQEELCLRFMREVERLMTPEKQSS
Summary of the method: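 Membranes of COS-7 cells overexpressing hFAAH, 1 μg protein per incubation. Substrate 20 μM AEA including 10 nM [3H]AEA (60 Ci/mmol). Compounds tested at 10 μM.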

[4] = molecular target: Cannabinoid receptor 1 (Homo sapiens) (UniProt P21554); experiment: Agonist activity at CBR1 (unknown origin) assessed as [35S]GTPgammaS binding at 10 uM by […] assay relative to control; type: functional
[5] = molecular target: Cannabinoid receptor 2 (Homo sapiens) (UniProt P34972); experiment: Agonist activity at CBR2 (unknown origin) assessed as [35S]GTPgammaS binding at 10 uM by […] assay relative to control; type: functional
[6] = molecular target: T3, G-protein coupled receptor 55 (Homo sapiens, UniProt Q9Y2T6); experiment: Agonist activity at human GPR55 expressed in CHOK1 cells at 10 uM by pathHunter beta-arrestin assay relative to control; type: cell-based; settings: CHO-K1
Summary of the method: (§2)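 PathHunter eXpress GPR55 CHO-K1 β-arrestin kit run per the kit protocol, compounds screened at 10 μM. Luminescence read and expressed as percentage of the signal from bovine liver LPI at 1 μM. Mean with range of two experiments, each done in duplicate.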

[7] = molecular target: T4, Monoglyceride lipase (Homo sapiens) (UniProt Q99685); experiment: Inhibition of human MGL expressed in […] cells using 2AG as substrate assessed as residual activity at 10 uM preincubated for 10 mins followed by substrate addition measured after 10 mins by HPLC analysis; type: cell-based
T4 sequence (whole entry): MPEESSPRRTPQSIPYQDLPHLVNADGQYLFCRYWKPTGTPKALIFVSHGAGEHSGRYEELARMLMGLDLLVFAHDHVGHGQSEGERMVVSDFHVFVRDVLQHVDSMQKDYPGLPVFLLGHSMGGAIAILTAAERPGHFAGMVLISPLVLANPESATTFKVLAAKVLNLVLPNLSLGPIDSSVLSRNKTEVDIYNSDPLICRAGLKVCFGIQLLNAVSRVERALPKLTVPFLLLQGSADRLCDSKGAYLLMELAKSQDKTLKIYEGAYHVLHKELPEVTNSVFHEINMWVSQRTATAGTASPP
Summary of the method: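 Lysates of HEK cells overexpressing hMGL, 2.5 μg protein per incubation, substrate at 50 μM. Compounds tested at 10 μM.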

[8] = molecular target: Cannabinoid receptor 1 (Homo sapiens) (UniProt P21554); experiment: Antagonist activity at human CBR1 assessed as [35S]GTPgammaS binding at 10 uM by radiometric assay relative to control; parameters: scale not given: the % may be the effect or the level left
[9] = molecular target: T5, Monoacylglycerol lipase ABHD6 (Homo sapiens) (UniProt Q9BV23); experiment: Inhibition of human ABHD6 expressed in […] cells using 2-AG as substrate assessed as glycerol liberation at 10 uM preincubated for 30 mins followed by 2-AG addition measured for 90 mins by fluorescent glycerol assay relative to control; type: cell-based; parameters: scale not given: the % may be the effect or the level left; summary of the method: as §1
T5 sequence (whole entry): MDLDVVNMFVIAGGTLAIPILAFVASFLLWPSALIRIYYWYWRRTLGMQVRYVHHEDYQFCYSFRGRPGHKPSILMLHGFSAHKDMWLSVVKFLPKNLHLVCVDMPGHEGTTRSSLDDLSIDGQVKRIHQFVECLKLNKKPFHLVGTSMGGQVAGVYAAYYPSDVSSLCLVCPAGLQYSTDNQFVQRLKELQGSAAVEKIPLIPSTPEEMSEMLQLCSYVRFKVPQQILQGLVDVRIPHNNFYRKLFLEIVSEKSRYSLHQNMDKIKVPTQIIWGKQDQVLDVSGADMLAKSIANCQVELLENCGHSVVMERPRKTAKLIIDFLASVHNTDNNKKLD

[10] = molecular target: T3, G-protein coupled receptor 55; experiment: Agonist activity at human GPR55 expressed in HEK293 cells assessed as calcium signalling by fura 2-based digital epifluorescence microscopy; type: functional, cell-based
Summary of the method: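 HEK293 cells stably expressing GPR55, grown on poly-L-lysine coated glass coverslips and serum-starved overnight. Compounds applied by bath perfusion in HEPES-buffered saline at 30-32 °C. Single-cell fura 2 ratiometric imaging (350/380 nm) every 5 s. Peak responses pooled from 24 cells (12 random cells from each of two experiments) per concentration; EC50 with 95% CI from concentration-response curves. ARA-LPI used as reference agonist.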

[11] = molecular target: T3, G-protein coupled receptor 55; experiment: Agonist activity at human GPR55 expressed in CHOK1 cells at 10 uM by pathHunter beta-arrestin assay relative to LPI; type: cell-based; settings: CHO-K1; summary of the method: as §2
[12] = molecular target: T5, Monoacylglycerol lipase ABHD6 (Homo sapiens); experiment: Inhibition of human ABHD6 expressed in […] cells using 2-AG as substrate assessed as glycerol liberation at 1 uM preincubated for 30 mins followed by 2-AG addition measured for 90 mins by fluorescent glycerol assay relative to control; type: cell-based; parameters: scale not given: the % may be the effect or the level left; summary of the method: as §1

Chain of Cannabinoid receptor 1 (Homo sapiens) (P21554 whole entry): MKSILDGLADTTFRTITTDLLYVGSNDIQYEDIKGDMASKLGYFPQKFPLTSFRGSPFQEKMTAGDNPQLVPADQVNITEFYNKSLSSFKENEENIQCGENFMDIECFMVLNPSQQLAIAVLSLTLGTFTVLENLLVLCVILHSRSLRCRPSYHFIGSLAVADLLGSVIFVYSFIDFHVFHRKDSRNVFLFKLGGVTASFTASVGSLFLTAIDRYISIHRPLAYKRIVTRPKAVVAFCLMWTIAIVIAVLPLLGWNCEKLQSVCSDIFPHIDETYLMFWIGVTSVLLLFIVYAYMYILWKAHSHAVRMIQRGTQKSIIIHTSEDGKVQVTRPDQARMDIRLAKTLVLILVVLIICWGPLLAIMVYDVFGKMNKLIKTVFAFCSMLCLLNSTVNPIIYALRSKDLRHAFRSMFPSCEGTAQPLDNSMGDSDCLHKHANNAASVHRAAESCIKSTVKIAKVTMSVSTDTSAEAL
Chain of Cannabinoid receptor 2 (Homo sapiens) (P34972 whole entry): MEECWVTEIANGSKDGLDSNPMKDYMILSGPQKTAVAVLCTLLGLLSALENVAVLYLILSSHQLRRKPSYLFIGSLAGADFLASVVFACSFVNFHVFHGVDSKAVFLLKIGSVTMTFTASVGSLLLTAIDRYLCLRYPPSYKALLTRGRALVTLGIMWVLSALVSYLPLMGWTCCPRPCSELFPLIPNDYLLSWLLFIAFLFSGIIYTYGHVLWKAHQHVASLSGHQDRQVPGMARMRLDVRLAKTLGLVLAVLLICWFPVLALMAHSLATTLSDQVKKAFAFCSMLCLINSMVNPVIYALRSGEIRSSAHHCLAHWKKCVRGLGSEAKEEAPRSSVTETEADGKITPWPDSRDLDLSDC
T3 sequence (Q9Y2T6 whole entry): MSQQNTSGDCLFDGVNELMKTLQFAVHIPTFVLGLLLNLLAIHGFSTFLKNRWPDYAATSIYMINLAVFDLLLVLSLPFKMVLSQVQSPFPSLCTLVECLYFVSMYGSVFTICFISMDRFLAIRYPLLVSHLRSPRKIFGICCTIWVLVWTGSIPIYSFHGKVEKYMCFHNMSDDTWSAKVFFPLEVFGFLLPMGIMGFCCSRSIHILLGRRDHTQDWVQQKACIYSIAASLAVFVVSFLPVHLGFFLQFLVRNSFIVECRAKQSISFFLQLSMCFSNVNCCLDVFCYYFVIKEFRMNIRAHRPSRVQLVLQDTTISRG

NS(=O)(=O)c1ccc(NC(=S)NC(=O)c2ccc(-c3ccccc3)cc2)cc1
Activity [1]: 84%
Activity [2]: 89%
Activity [3]: 34%
Activity [4]: 147%
Activity [5]: 95%
Activity [6]: 150%
Activity [7]: 94%
Activity [8]: 119%
Activity [9]: 85%

CN(C)S(=O)(=O)c1ccc(NC(=S)NC(=O)c2ccc(-c3ccccc3)cc2)cc1
Activity [1]: 74%
Activity [2]: 96%
Activity [3]: 54%
Activity [4]: 105%
Activity [5]: 90%
Activity [6]: 148%
EC50 [10]: 55.7 nM
Activity [7]: 93%
Activity [11]: 101%
Activity [8]: 96%
Activity [9]: 79%

C=CCN(CC=C)S(=O)(=O)c1ccc(NC(=S)NC(=O)c2ccc(-c3ccccc3)cc2)cc1
Activity [1]: 72%
Activity [2]: 105%
Activity [3]: 92%
Activity [4]: 95%
Activity [5]: 100%
Activity [6]: 176%
Activity [7]: 96%
Activity [8]: 80%
Activity [9]: 74%

O=C(NC(=S)Nc1ccc(S(=O)(=O)Nc2ccc(Cl)cc2)cc1)c1ccc(-c2ccccc2)cc1
Activity [1]: 82%
Activity [2]: 101%
Activity [3]: 89%
Activity [4]: 93%
Activity [5]: 94%
Activity [6]: 231%
Activity [7]: 105%
Activity [11]: 158%
Activity [8]: 84%
Activity [9]: 93%

O=C(NC(=S)Nc1ccc(S(=O)(=O)NCc2ccccc2)cc1)c1ccc(-c2ccccc2)cc1
Activity [1]: 86%
Activity [2]: 83%
Activity [3]: 106%
Activity [4]: 97%
Activity [5]: 93%
Activity [6]: 291%
EC50 [10]: 5.6 nM
Activity [7]: 97%
Activity [11]: 197%
Activity [8]: 94%
Activity [9]: 86%

CC(=O)NS(=O)(=O)c1ccc(NC(=S)NC(=O)c2cccc3ccccc23)cc1
Activity [1]: 82%
Activity [2]: 97%
Activity [3]: 107%
Activity [4]: 96%
Activity [5]: 94%
Activity [6]: 99%
Activity [7]: 98%
Activity [11]: 66%
Activity [8]: 101%
Activity [9]: 88%

COc1ccc(C(=O)NC(=S)Nc2ccc(S(=O)(=O)NC(C)C)cc2)cc1
Activity [1]: 78%
Activity [2]: 92%
Activity [12]: 102%
Activity [3]: 103%
Activity [4]: 93%
Activity [5]: 90%
Activity [6]: 91%
Activity [7]: 93%
Activity [11]: 62%
Activity [8]: 95%
Activity [9]: 66%

CCCCC/C=C\C/C=C\C/C=C\C/C=C\CCCC(=O)OC[C@@H](O)COP(=O)(O)O[C@@H]1[C@@H](O)[C@H](O)[C@@H](O)[C@H](O)[C@@H]1O
EC50 [10]: 20.2 nM

CC(=O)NS(=O)(=O)c1ccc(NC(=S)NC(=O)c2ccc(C(C)C)cc2)cc1
Activity [1]: 88%
Activity [2]: 92%
Activity [3]: 103%
Activity [4]: 100%
Activity [5]: 96%
Activity [6]: 99%
Activity [7]: 99%
Activity [11]: 67%
Activity [8]: 98%
Activity [9]: 81%

O=C(NC(=S)Nc1ccc(S(=O)(=O)Nc2ccccc2)cc1)c1ccc(-c2ccccc2)cc1
Activity [1]: 78%
Activity [2]: 96%
Activity [3]: 103%
Activity [4]: 100%
Activity [5]: 90%
Activity [6]: 263%
EC50 [10]: 6.2 nM
Activity [7]: 104%
Activity [11]: 178%
Activity [8]: 95%
Activity [9]: 78%

Cc1ccc(C(=O)NC(=S)Nc2ccc(S(=O)(=O)NC(C)C)cc2)c(Br)c1
Activity [1]: 74%
Activity [2]: 100%
Activity [12]: 106%
Activity [3]: 97%
Activity [4]: 103%
Activity [5]: 88%
Activity [6]: 105%
Activity [7]: 89%
Activity [11]: 70%
Activity [8]: 88%
Activity [9]: 59%

CN1CCN(S(=O)(=O)c2ccc(NC(=S)NC(=O)c3ccc(-c4ccccc4)cc3)cc2)CC1
Activity [1]: 81%
Activity [2]: 95%
Activity [3]: 101%
Activity [4]: 101%
Activity [5]: 101%
Activity [6]: 218%
EC50 [10]: 218 nM
Activity [7]: 97%
Activity [11]: 148%
Activity [8]: 91%
Activity [9]: 76%

CCCCc1ccc(NS(=O)(=O)c2ccc(NC(=S)NC(=O)c3ccc(-c4ccccc4)cc3)cc2)cc1
Activity [1]: 83%
Activity [2]: 100%
Activity [3]: 95%
Activity [4]: 96%
Activity [5]: 90%
Activity [6]: 134%
Activity [7]: 104%
Activity [11]: 91%
Activity [8]: 78%
Activity [9]: 97%

CCCNS(=O)(=O)c1ccc(NC(=S)NC(=O)c2ccc(-c3ccccc3)cc2)cc1
Activity [1]: 77%
Activity [2]: 85%
Activity [12]: 103%
Activity [3]: 96%
Activity [4]: 128%
Activity [5]: 85%
Activity [6]: 252%
EC50 [10]: 176 nM
Activity [7]: 103%
Activity [11]: 172%
Activity [8]: 91%
Activity [9]: 67%
